MEKK2wt PB1 HTS – raises or lowers MEK5 binding to wildtype human MEKK2 PB1 domain; Q9Y2U5; bead flow cytometry, Alexa488-MEK5 binding to MEKK2 WT; actives lie on both sides; binding response (% of control), % at 10 µM; hit rate 1.1% among 290,000; AID 1531; in the data active = binding response below about 67% or above about 130%; inconclusive = no clear call, values can overlap the other calls; inactive = in between
UBC13 polyUb – human UBC13 polyubiquitination inhibition | P61088 | UBC13 polyubiquitin chain formation, TR-FRET | inhibition, % at 20 µM | hit rate 0.47% among 330,000; in the data active = inhibition above about 45%, passing the limit was not always enough; inconclusive = no clear call, values can overlap the other calls
Target sequence (P61088 whole entry, looked up): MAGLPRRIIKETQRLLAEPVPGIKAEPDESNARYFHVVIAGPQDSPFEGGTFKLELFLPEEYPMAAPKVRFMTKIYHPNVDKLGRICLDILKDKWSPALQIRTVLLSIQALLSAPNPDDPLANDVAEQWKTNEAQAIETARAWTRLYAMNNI
MEKK3 PB1 HTS – MEKK3-MEK5 PB1 interaction, increase or decrease. bead-based flow cytometry, Alexa488-MEK5 binding to MEKK3; actives lie on both sides; 0 = blocked by unlabeled MEK5, 100 = vehicle. binding response (% of control), % at 10 µM. Q99759. hit rate 1.4% among 290,000;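 active = binding response more than 3 SD above or below the average of its plate-row segment, actives on both sides; inconclusive = wells at one plate position flagged as instrument error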;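 note: Alexa488 bead fluorescence after subtracting the streptavidin-only scavenger bead signal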
Apaf1 inhib – blocks human Apaf-1 apoptosome activity; O14727; reconstituted apoptosome caspase-3 activity, DEVD-Rh110 fluorescence; inhibition, % at 20 µM; hit rate 0.71% among 330,000; AID 489030; active = inhibition of at least 40% at 20 µM;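 note: plate controls were DMSO wells for no effect and DEVD-CHO caspase inhibitor wells for full effect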
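Material: reconstituted apoptosome with Apaf-1, cytochrome c, caspase-9, procaspase-3, dATP; medium: pH 7.5 Hepes buffer with CHAPS, BSA, DTT; also added: cytochrome c and DEVD-Rh110 substrate; timing: 30 min plus 50 min, RT; signal: Rh110 fluorescence intensity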
Pemphigus Ab inh – inhibitors of pemphigus antibody binding to human desmoglein-3; P32926; DSG3-coupled beads, scFv-anti-DSG3-GFP binding, flow cytometry; hits give low values; binding (percent of control), % at 10 µM; hit rate 0.48% among 310,000; AID 588358;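 active = binding more than 3 SD below its plate's average and above zero; inconclusive = below that plate limit but binding exactly zero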;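 note: hits lower antibody fragment binding to DSG3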
MEKK2mut PB1 HTS – signal of MEK5 binding to mutant human MEKK2 PB1 domain. bead flow cytometry, Alexa488-MEK5 binding to MEKK2 mutant. percent response, % at 10 µM. AID 1530. hit rate 0.35% among 290,000; in the data active = percent response above about 24%, passing the limit was not always enough
MEKK2wt confirm – raises or lowers MEK5 binding to wildtype human MEKK2, retest | shares compounds with MEKK3 PB1 HTS | bead flow cytometry, Alexa488-MEK5 binding to MEKK2 WT; actives lie on both sides | binding response (% of control), % at 10 µM | hit rate 2.4% among 5,900; in the data active = binding response below about 16% or above about 210%; inactive = in between
MEKK2mut confirm – signal of MEK5 binding to mutant human MEKK2, retest; percent response, % at 10 µM; hit rate 2% among 5,900; bead flow cytometry, Alexa488-MEK5 binding to MEKK2 mutant; shares compounds with MEKK3 PB1 HTS; in the data active = percent response mostly above about 71%, no sharp cut-off; inactive = mostly below about 38%;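 note: higher means compound restores mutant binding toward wildtype level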
MEKK3-MEK5 inh – MEKK3-MEK5 PB1 inhibition, single concentration confirmation | hit rate 1.8% among 5,900 | AID 1894 | shares compounds with MEKK3 PB1 HTS | bead flow cytometry, Alexa488-MEK5 binding to MEKK3; hits give low values | binding response (% of control), % at 10 µM;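 active = binding response below 72% of control, or above a set upper limit, though filed actives all read lower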;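 note: 100% = DMSO only wells and 0% = binding blocked by excess unlabeled MEK5; lower values mean stronger disruption of MEK5 binding to MEKK3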
An asterisk follows results filed as active; ? = inconclusive; nt = no result shown; [ ] = another dose, or the depositor's remark. A selection: hits, their analogues and other compounds. The true share with any hit is near 3.2%.

SMILES | MEKK2wt PB1 HTS | UBC13 polyUb | MEKK3 PB1 HTS | Apaf1 inhib | Pemphigus Ab inh | MEKK2mut PB1 HTS | MEKK2wt confirm | MEKK2mut confirm | MEKK3-MEK5 inh
Clc1ccc(OCCCNCc2ccccc2)c2ccccc12 | 253.0* | 32.2 | 117.0 | 27.0 | 110.1 | 28.0* | 161.0 | 29.0 | 102.0
N#CCC(=O)Nc1ccc(C(=O)OCC(=O)Nc2ccccc2-c2ccccc2)cc1 | 121.0 | -4.5 | 141.0* | 8.0 | 105.9 | 33.0 | 103.0 | 2.0 | 102.0
CN1CCN(S(=O)(=O)c2ccc(NC(=O)c3ccc(Br)s3)cc2)CC1 | 138.0* | 4.8 | 114.0 | 10.3 | 104.4 | 13.0 | 118.0 | 15.0 | 109.0
CCOc1ccccc1CN1CCNC(=O)C1CC(=O)NCCC1=CCCCC1 (stereo not drawn) | 127.0 | -2.2 | 103.0 | 21.6 | 105.6 | 24.0* | 125.0 | 15.0 | 104.0
Cc1noc(C)c1COc1ccc(C(=O)OC(C)C(=O)Nc2ccc(S(=O)(=O)N3CCOCC3)cc2)cc1 (stereo not drawn) | 105.0 | 3.2 | 152.0* | 11.8 | nt | 2.0 | 99.0 | -2.0 | 104.0
CC1=NNC(=O)C1C(c1ccccc1)C1C(=O)NN=C1C (stereo not drawn) | 113.0 | -25.1 | 129.0* | -5.6 | nt | 1.0 | 97.0 | -6.0 | 101.0
OCCN(CCO)CC(O)COc1ccc(C23CC4CC(CC(C4)C2)C3)cc1 (stereo not drawn) | 122.0 | nt | 132.0* | nt | 113.2 | 3.0 | 140.0 | 15.0 | 107.0
CCN1CCN(S(=O)(=O)c2ccc(OC)c(NC(=O)c3ccccc3)c2)CC1 | 107.0 | -7.4 | 103.0 | -3.5 | nt | 7.0 | nt | nt | nt
Cc1ccc(NCc2cccc(B(O)O)c2)cc1 | nt | nt | nt | nt | 112.8 | nt | nt | nt | nt
Cc1nc2ccccc2c(-c2ccccc2)c1CC(=O)O | 114.0 | 1.0 | 168.0* | -5.4 | 103.8 | 3.0 | 111.0 | 2.0 | 105.0
Oc1ccccc1N1CCN(c2ccc3ccccc3n2)CC1 | 99.0 | 0.8 | 101.0 | 9.7 | 103.6 | 0.0 | nt | nt | nt
CC(=O)Nc1nnc(SCC(=O)N2CCN(Cc3ccccc3)CC2)s1 | 105.0 | 6.4 | 75.0*[inhibitor] | -3.0 | 101.8 | 3.0 | 103.0 | -1.0 | 103.0
Cc1ccc2c(c1)C(=O)CCCCC(=O)N2 | 87.0 | -7.4 | 93.0 | 3.0 | 98.5 | -14.0 | nt | nt | nt
CC(=O)Nc1ccc(S(=O)(=O)N(C)CC(=O)OC(C)C(=O)NC2(C#N)CCCCC2)cc1 (stereo not drawn) | nt | nt | nt | nt | 95.1 | nt | nt | nt | nt
COc1ccc(C2c3c(ncn(CCN4CCOCC4)c3=N)Oc3ccc4ccccc4c32)cc1 (stereo not drawn) | 165.0* | -0.4 | 102.0 | 25.9 | nt | 7.0 | 127.0 | 23.0 | 103.0
CCN(CC)S(=O)(=O)c1ccc2c(c1)c(=O)c(C(=O)NCc1ccco1)cn2C | 123.0 | 3.3 | 135.0* | -7.3 | 111.1 | 13.0 | 102.0 | -6.0 | 100.0
N/C(Cc1ccc([N+](=O)[O-])cc1)=N\OC(=O)Cc1ccccc1 | 98.0 | 3.6 | 53.0*[inhibitor] | -6.0 | 86.0 | -1.0 | 101.0 | 1.0 | 97.0
COCCN(C(=O)COC(=O)CCC(=O)c1cccs1)c1c(N)n(Cc2ccccc2)c(=O)[nH]c1=O | nt | -2.3 | nt | -0.9 | 98.0 | nt | nt | nt | nt
CCOC(=O)c1ccc(N2Cc3ccccc3C2=NC(=O)c2cccc([N+](=O)[O-])c2)cc1 | nt | -1.7 | nt | -1.0 | 89.2 | nt | nt | nt | nt
CC(C)OC(=O)C(NC(=O)c1ccccc1)=C1CCCCC1 | 113.0 | 2.6 | 122.0* | -2.1 | 103.2 | 6.0 | 96.0 | 0.0 | 102.0
CCOC(=O)CSC1=N/C(=C\c2cc(OC)c(OC)c(OC)c2)C(=O)N1C | 106.0 | 15.0 | 153.0* | -2.2 | 129.0 | 1.0 | 97.0 | -8.0 | 101.0
CCOC(=O)c1ccc(NC(=S)NC(=O)c2nn(CC)cc2Br)cc1 | 105.0 | -1.9 | 108.0 | -51.0 | 117.2 | 4.0 | nt | nt | nt

Compound activity: PubChem, several laboratories
